Results from ChEMBL document CHEMBL3397031, “Synthesis and structure-activity relationships of pyridinyl-1H-1,2,3-triazolyldihydroisoxazoles as potent inhibitors of tubulin polymerization” (Eur J Med Chem, 2015).
Activity calls are given as the source filed them. The rule behind the calls is not given here.

How the values were obtained:
A549 = experiment: Cytotoxicity against human A549 cells after 48 hrs by MTT assay; format: functional, cell-based; conditions: A549, 48 h
Outline: (§1)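 A549, HeLa and MCF7 cells were grown in DMEM with 10% FBS, and DU145 in MEM with non-essential amino acids, pyruvate, insulin and 10% FBS. Cells were plated 24 h before dosing, then exposed continuously for 48 h at 1, 10, 25 and 100 µM in triplicate wells. MTT was added for 60 min, dissolved in DMSO and read at 560 nm. IC50 was taken from dose-response curves against control, as mean ± SD of three independent experiments.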

MCF7 = experiment: Cytotoxicity against human MCF7 cells after 48 hrs by MTT assay; format: functional, cell-based; conditions: MCF7, 48 h; outline: as §1
Tubulin (Bos taurus) = Tubulin (Bos taurus) (UniProt Q6B856+Q862L2+Q862F3); conditions: at 10 µM
HeLa [1] = experiment: Cytotoxicity against human HeLa cells after 48 hrs by MTT assay; format: functional, cell-based; outline: as §1
DU-145 = experiment: Cytotoxicity against human DU145 cells after 48 hrs by MTT assay; format: functional, cell-based; conditions: DU-145, 48 h; outline: as §1
HeLa [2] = experiment: Cell cycle arrest at G2/M phase in human HeLa cells assessed as increase in soluble form of tubulin at 10 uM after 24 hrs by immunoblot analysis relative to control; format: functional, cell-based
Outline: (§2)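 HeLa cells seeded at 1×10^5 per well in complete growth medium and treated 24 h (test compounds 10 µM; nocodazole 2 µM as positive control; DMSO controls). Soluble tubulin was taken by 3 min permeabilization at 30 °C in PIPES-KOH pH 6.8/0.2% Triton X-100/glycerol buffer, and insoluble pellet fraction in Laemmli buffer. Equal volumes were run on SDS-10% PAGE and probed with mouse anti-α-tubulin, with HRP secondary and ECL detection.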

HeLa [3] = experiment: Cell cycle arrest at G2/M phase in human HeLa cells assessed as increase in cyclin B1 expression at 10 uM after 24 hrs by immunoblot analysis relative to control; format: functional, cell-based
HeLa [4] = experiment: Cell cycle arrest in human HeLa cells assessed as disruption of microtubule organization at 10 uM after 24 hrs by DAPI staining-based immunohistochemistry relative to control; format: functional
Outline: (§3)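 HeLa cells were grown on coverslips and treated 24 h at 10 µM. They were fixed in 3.5% formaldehyde/PBS pH 7.4 for 10 min, permeabilized with 0.5% Triton X-100/0.05% Tween-20 and blocked in 2% BSA. Staining used anti-tubulin (1:200, 4 h, room temperature) then FITC anti-mouse (1:500, 1 h). Cells were mounted with DAPI and imaged by confocal microscopy.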

HeLa [5] = experiment: Cell cycle arrest at G2/M phase in human HeLa cells assessed as reduction in polymerized form of tubulin at 10 uM after 24 hrs by immunoblot analysis relative to control; format: functional, cell-based; outline: as §2
Tubulin = Tubulin (Bos taurus, UniProt Q6B856+Q862L2+Q862F3); experiment: Inhibition of bovine brain tubulin polymerization measured for 1 hr by fluorescence assay
HeLa [6] = experiment: Cell cycle arrest in human HeLa cells assessed as planar arrangement of chromosomes with distinct microtubule organization centres at 10 uM after 24 hrs by DAPI staining-based immunohistochemistry relative to control; format: functional; outline: as §3
HeLa [7] = experiment: Cell cycle arrest in human HeLa cells assessed as accumulation at G2/M phase at 10 uM after 24 hrs by FACS analysis (reference value: 26.75%); format: functional
HeLa [8] = experiment: Cell cycle arrest at G2/M phase in human HeLa cells assessed as soluble form of tubulin at 2 uM after 24 hrs by immunoblot analysis relative to control; format: functional, cell-based; outline: as §2
HeLa [9] = experiment: Cell cycle arrest at G2/M phase in human HeLa cells assessed as increase in cyclin B1 expression at 2 uM after 24 hrs by immunoblot analysis relative to control; format: functional, cell-based

Compound	IC50 (A549)	IC50 (MCF7)	inhibition (Tubulin (Bos taurus))	IC50 (HeLa [1])	IC50 (DU-145)	Activity (HeLa [2])	Activity (HeLa [3])	Activity (HeLa [4])	Activity (HeLa [5])	IC50 (Tubulin)	Activity (HeLa [6])	Activity (HeLa [7])	Activity (HeLa [8])	Activity (HeLa [9])
COc1cc(-c2cc(COCc3cn(Cc4cc(C)cnc4Cl)nn3)on2)cc(OC)c1OC	256 µM	194 µM	22%	57.7 µM	39.8 µM									
COc1cc(C2=NOC(COCc3cn(Cc4cc(-c5ccc(F)cc5)cnc4Cl)nn3)C2)cc(OC)c1OC (stereo not given)	25.2 µM	45.7 µM	51%	27.2 µM	32.8 µM									
COc1cc(-c2cc(COCc3cn(Cc4cc(-c5ccc(C)cc5)cnc4N4CCOCC4)nn3)on2)cc(OC)c1OC	45.3 µM	73.4 µM	64%	36.1 µM	52.1 µM									
COc1cc(COCc2cn(Cc3cc(-c4ccc(C)cc4)cnc3N3CCSCC3)nn2)cc(OC)c1OC	33.9 µM	67.8 µM	21%	352 µM	41.9 µM									
COc1cc(C2=NOC(COCc3cn(Cc4cc(C)cnc4Cl)nn3)C2)cc(OC)c1OC (stereo not given)	37.7 µM	85.5 µM	53%	50.5 µM	58.9 µM									
COc1cc(-c2cc(COCc3cn(Cc4cc(-c5ccc(C)cc5)cnc4N4CCSCC4)nn3)on2)cc(OC)c1OC	61 µM	64.8 µM	15%	52.6 µM	94.3 µM									
COc1cc(C2=NOC(COCc3cn(Cc4cc(-c5ccc(C)cc5)cnc4N4CCOCC4)nn3)C2)cc(OC)c1OC (stereo not given)	39.6 µM	59.6 µM	27%	38.7 µM	49.7 µM									
COc1cc(-c2cc(COCc3cn(Cc4cc(C)cnc4N4CCSCC4)nn3)on2)cc(OC)c1OC	40 µM	82.9 µM	32%	53.4 µM	73.9 µM									
COc1cc(COCc2cn(Cc3cc(-c4ccc(C)cc4)cnc3Cl)nn2)cc(OC)c1OC	150 µM	146 µM	35%	28.6 µM	37 µM									
COc1cc(-c2cc(COCc3cn(Cc4cc(-c5ccccc5)cnc4N4CCOCC4)nn3)on2)cc(OC)c1OC	39.2 µM	63.4 µM	27%	39.4 µM	54 µM									
COc1cc(-c2cc(COCc3cn(Cc4cc(-c5ccc(F)cc5)cnc4Cl)nn3)on2)cc(OC)c1OC	40.6 µM	76.4 µM	46%	37.3 µM	31.9 µM									
COc1cc(-c2cc(COCc3cn(Cc4cc(-c5ccc(C)cc5)cnc4Cl)nn3)on2)cc(OC)c1OC	30.6 µM	58.4 µM	59%	35.3 µM	37.3 µM									
COc1cc(COCc2cn(Cc3cc(C)cnc3N3CCSCC3)nn2)cc(OC)c1OC	71.5 µM	82.1 µM	27%	61.8 µM	48.6 µM									
COc1cc(COCc2cn(Cc3cc(-c4ccccc4)cnc3Cl)nn2)cc(OC)c1OC	62.6 µM	86.7 µM	18%	41.9 µM	45.5 µM									
COc1cc(COCc2cn(Cc3cc(C)cnc3Cl)nn2)cc(OC)c1OC	41.9 µM	67.4 µM	24%	264 µM	34.8 µM									
COc1cc(C2=NOC(COCc3cn(Cc4cc(-c5ccccc5)cnc4N4CCOCC4)nn3)C2)cc(OC)c1OC (stereo not given)	39.2 µM	68.8 µM	46%	42.6 µM	44.8 µM									

Compound	IC50 (A549)	IC50 (MCF7)	inhibition (Tubulin (Bos taurus))	IC50 (HeLa [1])	IC50 (DU-145)	Activity (HeLa [2])	Activity (HeLa [3])	Activity (HeLa [4])	Activity (HeLa [5])	IC50 (Tubulin)	Activity (HeLa [6])	Activity (HeLa [7])	Activity (HeLa [8])	Activity (HeLa [9])
COc1cc(C2=NOC(COCc3cn(Cc4cc(-c5ccccc5)cnc4Cl)nn3)C2)cc(OC)c1OC (stereo not given)	8.6 µM	14.6 µM	72%	7.3 µM	11.4 µM	Active	Active	Active	Active	6.8 µM	Active	87.79%		
COc1cc(COCc2cn(Cc3cc(C)cnc3N3CCOCC3)nn2)cc(OC)c1OC	64.9 µM	48.5 µM	45%	35.6 µM	66.7 µM									
COc1cc(-c2cc(COCc3cn(Cc4cc(-c5ccccc5)cnc4N4CCSCC4)nn3)on2)cc(OC)c1OC	52.6 µM	213 µM	11%	175 µM	210 µM									
COc1cc(-c2cc(COCc3cn(Cc4cc(-c5ccccc5)cnc4Cl)nn3)on2)cc(OC)c1OC	112 µM	68.5 µM	16%	43.1 µM	78.5 µM									
COc1cc(C2=NOC(COCc3cn(Cc4cc(-c5ccc(C)cc5)cnc4Cl)nn3)C2)cc(OC)c1OC (stereo not given)	11.5 µM	12.9 µM	69%	9.7 µM	13.1 µM	Active	Active	Active	Active	8.1 µM	Active	78.85%		
COc1cc(C2=NOC(COCc3cn(Cc4cc(C)cnc4N4CCOCC4)nn3)C2)cc(OC)c1OC (stereo not given)	45.4 µM	146 µM	27%	37.3 µM	138 µM									
COc1cc(COCc2cn(Cc3cc(-c4ccc(C)cc4)cnc3N3CCOCC3)nn2)cc(OC)c1OC	38.5 µM	51.7 µM	48%	35.8 µM	34.8 µM									
COc1cc(C2=NOC(COCc3cn(Cc4cc(-c5ccc(C)cc5)cnc4N4CCSCC4)nn3)C2)cc(OC)c1OC (stereo not given)	43.2 µM	71.1 µM	22%	39.2 µM	87.3 µM									
COc1cc2c(c(OC)c1OC)-c1ccc(OC)c(=O)cc1[C@@H](NC(C)=O)CC2 [COLCHICINE]	0.12 µM	0.07 µM		0.54 µM	0.69 µM									
COc1cc(C2=NOC(COCc3cn(Cc4cc(C)cnc4N4CCSCC4)nn3)C2)cc(OC)c1OC (stereo not given)	45.6 µM	45.1 µM	38%	41 µM	29.4 µM									
COc1cc(COCc2cn(Cc3cc(-c4ccccc4)cnc3N3CCSCC3)nn2)cc(OC)c1OC	45.2 µM	59 µM	39%	31.5 µM	48.9 µM									
COc1cc(C2=NOC(COCc3cn(Cc4cc(-c5ccccc5)cnc4N4CCSCC4)nn3)C2)cc(OC)c1OC (stereo not given)	31.5 µM	45 µM	50%	29.2 µM	34.5 µM									
COc1cc(COCc2cn(Cc3cc(-c4ccccc4)cnc3N3CCOCC3)nn2)cc(OC)c1OC	84 µM	97.6 µM	16%	85.1 µM	70.3 µM									
COC(=O)Nc1nc2cc(C(=O)c3cccs3)ccc2[nH]1													Active	Active
COc1cc(-c2cc(COCc3cn(Cc4cc(C)cnc4N4CCOCC4)nn3)on2)cc(OC)c1OC	39.5 µM	195 µM	19%	128 µM	54.7 µM									
COc1cc(COCc2cn(Cc3cc(-c4ccc(F)cc4)cnc3Cl)nn2)cc(OC)c1OC	50.6 µM	96.6 µM	41%	49.6 µM	38.8 µM									
